According to ChEMBL document CHEMBL1127425, “Latent alkyl isocyanates as inhibitors of aldehyde dehydrogenase in vivo” (1994):

Tested on: Rattus norvegicus
Assay: Compound was evaluated for blood acetaldehyde levels elicited by compound after ethanol administration to rat
Type: functional
Details: not given
Summary of the method: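 Fasted male Sprague-Dawley rats (160–200 g) got test agent at 1.0 mmol/kg ip at time zero, suspended in 2% aqueous CMC (peanut oil for the trifluoroacetyl pro-prodrug and N1-EtCP). Ethanol 2.0 g/kg ip followed at 2 h. Rats were killed 1 h after ethanol and blood AcH was measured. Chlorpropamide served as positive control and vehicle alone as control. Groups of three were used, repeated with three more when active. Results are mean ± SEM, ANOVA with Newman-Keuls.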

**Q.** How did the Acetaldehyde level turn out when `CCCNC(=O)N1C(=O)CNC1=O` was run?
**A.** ~0 µM

**Q.** With `CCCNC(=O)N(CC)S(=O)(=O)c1ccc(Cl)cc1` as the compound, how does the Acetaldehyde level read?
**A.** ~410 µM

**Q.** How did the Acetaldehyde level turn out when `CCCNC(=O)NS(=O)(=O)c1ccc(Cl)cc1` [CHLORPROPAMIDE] was run?
**A.** ~170 µM

**Q.** How did the Acetaldehyde level turn out when `C=CCN(C(=O)NCCC)S(=O)(=O)c1ccc(Cl)cc1` was run?
**A.** ~750 µM

**Q.** For `CCCN(C(=O)N(CC)S(=O)(=O)c1ccc(Cl)cc1)C(=O)C(F)(F)F`, which Acetaldehyde level is on record?
**A.** ~450 µM

**Q.** For `CCCNC(=O)SCc1ccccc1`, which Acetaldehyde level is on record?
**A.** 550 µM

**Q.** How did the Acetaldehyde level turn out when `CCCNC(=O)n1c(=O)cc[nH]c1=O` was run?
**A.** 700 µM

**Q.** Which Acetaldehyde level does the source give for `CCCNC(=O)N1C(=O)c2ccccc2S1(=O)=O` here?
**A.** ~500 µM

**Q.** `CCCN1C(=O)CN(S(=O)(=O)c2ccc(Cl)cc2)C1=O` was tested. Which Acetaldehyde level did it give?
**A.** 20 µM

Target: Aldehyde dehydrogenase, mitochondrial ALDH2 (Rattus norvegicus) (UniProt P11884)
Assay: Evaluated for inhibition of hepatic mitochondrial Aldehyde dehydrogenase (ALDH) from rat
Details: concentration not given here

Sequence of Aldehyde dehydrogenase, mitochondrial ALDH2 (Rattus norvegicus) (P11884 whole entry, looked up): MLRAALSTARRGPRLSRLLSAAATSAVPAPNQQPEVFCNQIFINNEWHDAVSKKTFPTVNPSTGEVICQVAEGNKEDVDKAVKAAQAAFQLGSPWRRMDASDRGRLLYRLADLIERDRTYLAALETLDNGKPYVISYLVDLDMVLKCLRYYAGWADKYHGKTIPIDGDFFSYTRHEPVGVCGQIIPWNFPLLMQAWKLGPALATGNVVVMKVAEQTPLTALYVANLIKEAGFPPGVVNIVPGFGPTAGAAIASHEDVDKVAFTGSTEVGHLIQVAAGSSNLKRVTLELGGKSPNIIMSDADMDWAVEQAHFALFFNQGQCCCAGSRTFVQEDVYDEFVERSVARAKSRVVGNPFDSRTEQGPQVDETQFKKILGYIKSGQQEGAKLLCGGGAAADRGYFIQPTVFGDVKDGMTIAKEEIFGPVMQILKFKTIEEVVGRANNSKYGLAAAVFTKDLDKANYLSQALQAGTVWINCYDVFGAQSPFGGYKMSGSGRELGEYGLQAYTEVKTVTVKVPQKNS

**Q.** How did the inhibition turn out when `CCCNC(=O)N(CC)S(=O)(=O)c1ccc(Cl)cc1` was run?
**A.** 78%

Target: Aldehyde dehydrogenase, mitochondrial (Rattus norvegicus) (UniProt P11884)
Assay: Compound was evaluated for inhibition of class II aldehyde dehydrogenase in intact rat liver mitochondria in vitro at 1 mM
Details: not given

**Q.** For `CCCNC(=O)N(C)S(=O)(=O)c1ccc(Cl)cc1`, which Inhibition is on record?
**A.** 49%

Target: Aldehyde dehydrogenase, mitochondrial ALDH2 (Rattus norvegicus) (UniProt P11884)
Assay: Evaluated for inhibition of class II mitochondrial Aldehyde dehydrogenase (ALDH) in osmotically disrupted mitochondria from rat
Details: concentration not given here

**Q.** For `CCCNC(=O)N(C)S(=O)(=O)c1ccc(Cl)cc1`, which inhibition is on record?
**A.** 74%
